# Molecular target: T1, Vascular endothelial growth factor receptor 2 (Homo sapiens, UniProt P35968)
# Experiment: Inhibition of human recombinant His-tagged VEGFR2 assessed as […] absorption by ELISA assay in presence of 20 uM ATP
# Settings: not given
# T1 sequence (P35968 whole entry): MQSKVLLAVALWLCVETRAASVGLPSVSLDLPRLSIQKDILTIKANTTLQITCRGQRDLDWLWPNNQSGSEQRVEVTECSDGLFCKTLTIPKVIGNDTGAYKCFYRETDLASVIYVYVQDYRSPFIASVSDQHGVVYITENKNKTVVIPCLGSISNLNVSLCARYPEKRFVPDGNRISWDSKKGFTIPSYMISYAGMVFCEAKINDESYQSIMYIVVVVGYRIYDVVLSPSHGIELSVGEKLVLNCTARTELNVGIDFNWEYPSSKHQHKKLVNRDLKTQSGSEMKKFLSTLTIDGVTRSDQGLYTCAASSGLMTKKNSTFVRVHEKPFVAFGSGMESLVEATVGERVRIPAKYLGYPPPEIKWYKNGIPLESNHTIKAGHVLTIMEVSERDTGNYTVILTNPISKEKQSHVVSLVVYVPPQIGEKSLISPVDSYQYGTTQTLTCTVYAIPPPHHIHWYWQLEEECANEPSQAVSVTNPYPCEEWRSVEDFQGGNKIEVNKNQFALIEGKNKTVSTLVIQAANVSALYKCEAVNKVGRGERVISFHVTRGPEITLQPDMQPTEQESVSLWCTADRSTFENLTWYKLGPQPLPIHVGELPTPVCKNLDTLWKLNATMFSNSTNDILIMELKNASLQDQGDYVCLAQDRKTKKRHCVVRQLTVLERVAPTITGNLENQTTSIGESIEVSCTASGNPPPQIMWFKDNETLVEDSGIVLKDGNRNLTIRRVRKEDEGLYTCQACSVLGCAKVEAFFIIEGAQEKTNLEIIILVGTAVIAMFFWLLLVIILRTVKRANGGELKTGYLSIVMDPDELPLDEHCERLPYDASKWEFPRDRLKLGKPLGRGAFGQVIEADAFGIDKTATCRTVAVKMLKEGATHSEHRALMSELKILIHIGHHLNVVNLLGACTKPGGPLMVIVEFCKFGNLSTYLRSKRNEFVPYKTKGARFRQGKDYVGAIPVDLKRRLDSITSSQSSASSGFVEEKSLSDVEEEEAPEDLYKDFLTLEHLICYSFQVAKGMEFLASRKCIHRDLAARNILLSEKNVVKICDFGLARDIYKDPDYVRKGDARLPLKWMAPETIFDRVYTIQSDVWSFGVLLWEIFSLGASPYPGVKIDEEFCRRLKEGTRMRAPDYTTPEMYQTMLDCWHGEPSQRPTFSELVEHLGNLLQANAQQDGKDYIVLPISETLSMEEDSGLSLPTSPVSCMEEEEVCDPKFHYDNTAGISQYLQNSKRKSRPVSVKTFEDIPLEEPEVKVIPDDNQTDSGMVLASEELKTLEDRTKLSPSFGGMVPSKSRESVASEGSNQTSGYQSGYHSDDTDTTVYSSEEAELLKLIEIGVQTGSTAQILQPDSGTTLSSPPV
row,IC50,SMILES
1,2 nM,Cc1cc(F)c(Nc2ncnc3cc(OCc4ccccc4)ccc23)cc1O

# Molecular target: T1, Vascular endothelial growth factor receptor 2
# Experiment: Inhibition of human recombinant His-tagged VEGFR2 assessed as […] absorption at 10 uM by ELISA assay in presence of 20 uM ATP
# Settings: not given
# Summary of the method: (§1)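 Human N-terminal His6-tagged recombinant VEGFR2 kinase domain (aa790-end), 100 ng per well, with 20 μM ATP and 1.5 μM substrate peptide (final), in streptavidin-coated wells. Kinase buffer contains up to 1% DMSO. Read-out is ELISA absorbance at 450 nm. Each run includes blank, control, DMSO control and standard. Value is average percent inhibition at the stated final compound concentration, replicates assayed on separate days.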
row,SMILES,inhibition
1,COc1cc2ncnc(Nc3ccc(C)c(F)c3)c2cc1OC,66%
2,COc1cc2ncnc(Nc3ccc(F)cc3)c2cc1OC,6%
3,COc1cc2ncnc(Nc3ccc(F)c(F)c3)c2cc1OC,5%
4,COc1cc2ncnc(Nc3ccc(Cl)cc3)c2cc1OC,4%

# Next, values leading:
row,inhibition,SMILES
1,0%,CCOc1ncnc2cc(OC)c(OC)cc12
2,13%,COc1cc2ncnc(NC(C)C)c2cc1OC
3,19%,COc1cc2ncnc(Nc3ccccc3)c2cc1OC
4,2%,COc1cc2ncnc(OC(C)C)c2cc1OC
5,9%,COc1cc2ncnc(Nc3ccc(C)c(Cl)c3)c2cc1OC
6,17%,COc1cc2ncnc(NC3CCCCC3)c2cc1OC

# Molecular target: T1, Vascular endothelial growth factor receptor 2
# Experiment: Inhibition of human recombinant His-tagged VEGFR2 assessed as […] absorption at 20 uM by ELISA assay in presence of 20 uM ATP
# Settings: not given
# Summary of the method: as §1
row,inhibition,SMILES
1,37%,Cc1cc(F)c(Nc2ncnc3cc(OCc4ccccc4)ccc23)cc1O

# Molecular target: T1, Vascular endothelial growth factor receptor 2
# Settings: 25 uM
row,inhibition,SMILES
1,46%,COc1ccc(-c2cnc3c(-c4ccsc4)cnn3c2)cc1
